Results on 73 sequences are retold here after the array DNA melting data of Ke et al. (doi:10.1101/2024.01.08.574731).

Data set [1] is described as follows: melting temperature; fluorescence melt of hairpins on a sequencing array, two-state fit, raised by 9.35 °C to match UV melts. As to conditions: sodium 0.088 M. The method in brief:
(§1)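 Melting temperature and folding enthalpy were derived from bootstrapped two-state fits. The fitted temperatures were raised by 9.35 °C to agree with UV melts, and four replicates were combined by inverse variance. The underlying data were Cy3 fluorescence images of library hairpins, with annealed Cy3 and quencher oligos, on a sequenced MiSeq flow cell in 50 mM Na-HEPES pH 8.0, 25 mM NaCl, taken in 2.5 °C steps up to 60 °C, normalised to pre-quench Cy3 and to control constructs.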

Data set [2] in a line: folding enthalpy; higher = less favourable; fluorescence melt of hairpins on a sequencing array, two-state fit. As to conditions: sodium 0.088 M. The method in brief:
as §1

On to GCCCAAGGAAACCTAGGC (((.(.(....).).))), for which the Tm in data set [1] is 32.8 °C. For the same sequence, in data set [2], the folding enthalpy was -22.2 kcal/mol.
For GCCCAAGGAAACTTGAGC ((.((((....)))).)), in that order: 37.7 °C and -25.1 kcal/mol.
With GCCCACGAAAGTGAAGGC ((((((....)))..))), the Tm in data set [1] came out at 52.1 °C. Moreover, the folding enthalpy in data set [2] was -28.2 kcal/mol.
In the same order, the values of GCCCACGAAAGTGTAGGC ((((((....)))..))) are 52.8 °C and -24.5 kcal/mol.
For GCCCACGGAAACGCGGGC ((((.((....)).)))), in that order: 62.3 °C and -47.5 kcal/mol.
For GCCCAGCCGAAAGGCGGC (((..(((....)))))), in that order: 62.4 °C and -10.6 kcal/mol.
As for GCCCAGCGAAAGCACGGC (((..((....))..))), the Tm in data set [1] was 52.1 °C. In addition, the folding enthalpy in data set [2] was -18.4 kcal/mol.
With GCCCAGCGAAAGCATGGC (((..((....))..))), the Tm in data set [1] amounted to 56 °C. In addition, in data set [2], the folding enthalpy was -16 kcal/mol.
In the same order, the values of GCCCAGCGAAAGCCGAGC ((.(.((....)).).)) are 40.6 °C and -7.29 kcal/mol.
Take GCCCAGCGAAAGCTATGC ((..(((....)))..)): in data set [1], the Tm stood at 25.6 °C. Also, in data set [2], the folding enthalpy is -5.13 kcal/mol.
In the case of GCCCAGCGAAAGCTTAGC ((..(((....)))..)), the Tm in data set [1] is 32.8 °C. Besides, in data set [2], the folding enthalpy is -8.7 kcal/mol.
In the same order, the values of GCCCATGGAAACATGAGC ((.((((....)))).)) are 43.1 °C and -27.9 kcal/mol.
For the sequence GCCCATGGAAACATGGAC (.(((((....))))).), the Tm in data set [1] was 46.7 °C. Besides, the folding enthalpy in data set [2] was -15.1 kcal/mol.
Turning to GCCCCACGAAAGTGTGGC (((.(((....))).))), the Tm in data set [1] was 57.9 °C. Besides, the folding enthalpy in data set [2] was -35.9 kcal/mol.
For the sequence GCCCCCGAAAGGGACGGC ((((((....)))..))), the Tm in data set [1] stood at 50.9 °C. Besides, in data set [2], the folding enthalpy is -21 kcal/mol.
In the case of GCCCCCGAAAGGGCGGGC ((((((....)))..))), the Tm in data set [1] is 63.7 °C. For the same sequence, in data set [2], the folding enthalpy is -17.9 kcal/mol.
For GCCCCCGAAAGGGGTGGC ((((((....)))..))), in that order: 56.6 °C and -12.8 kcal/mol.
Consider GCCCCCGAAAGGGTCGGC ((((((....)))..))), for which, in data set [1], the Tm is 50.4 °C. Besides, the folding enthalpy in data set [2] was -17.1 kcal/mol.
Turning to GCCCCCGAAAGGGTTGGC ((((((....)))..))), the Tm in data set [1] was found to be 52.6 °C. In addition, the folding enthalpy in data set [2] is -18 kcal/mol.
With GCCCCGCGAAAGCAGAGC ((.(.((....)).).)), the Tm in data set [1] turned out to be 32.8 °C. In addition, in data set [2], the folding enthalpy was -11.5 kcal/mol.
In the same order, the values of GCCCCGCGAAAGCATGGC (((..((....))..))) are 45.4 °C and -17.4 kcal/mol.
For GCCCCGCGAAAGCCAGGC (((..((....))..))), in that order: 44.8 °C and -20.8 kcal/mol.
For GCCCCGCGAAAGCCGGGC ((((.((....)).)))), in that order: 66.4 °C and -18.3 kcal/mol.
With GCCCCGCGAAAGCGGAGC ((.((((....)))).)), in data set [1], the Tm was found to be 68.1 °C. Further, in data set [2], the folding enthalpy is -22 kcal/mol.
With GCCCCGCGAAAGCTGTGC ((.(.((....)).).)), the Tm in data set [1] was determined as 30.4 °C. The folding enthalpy in data set [2] is -12.1 kcal/mol.
On to GCCCCGGCGAAAGCCGGC (((..(((....)))))), for which the Tm in data set [1] is 39.8 °C. The folding enthalpy in data set [2] is -2.7 kcal/mol.
Regarding GCCCCGGGAAACCAGGGC ((((.((....)).)))), in data set [1], the Tm is 55.5 °C. In data set [2], the folding enthalpy was -33 kcal/mol.
As for GCCCGATCGAAAGATGGC (((..(((....)))))), the Tm in data set [1] is 40.2 °C. For the same sequence, the folding enthalpy in data set [2] was -23.6 kcal/mol.
As for GCCCGCCGAAAGGCAGGC (((.(((....))).))), the Tm in data set [1] was determined as 69 °C. Moreover, the folding enthalpy in data set [2] is -20.8 kcal/mol.
For GCCCGCCGAAAGGCCGGC (((.(((....))).))), in that order: 64.8 °C and -19.4 kcal/mol.
GCCCGCCGAAAGGCTGGC (((.(((....))).))): the Tm in data set [1] worked out at 65.1 °C. For the same sequence, the folding enthalpy in data set [2] is -36.2 kcal/mol.
In the case of GCCCGCGAAAGCGTCGGC ((((((....)))..))), in data set [1], the Tm was 56.5 °C. For the same sequence, the folding enthalpy in data set [2] was -17.9 kcal/mol.
In the same order, the values of GCCCGCGAAAGCGTGGGC ((((((....)))..))) are 68.6 °C and -24.9 kcal/mol.
In the case of GCCCGCGGAAACGCGAGC ((.((((....)))).)), the Tm in data set [1] turned out to be 62.2 °C. Further, the folding enthalpy in data set [2] is -17.3 kcal/mol.
For GCCCGGCGAAAGCAAGGC (((..((....))..))), in that order: 59 °C and -18.6 kcal/mol.
Turning to GCCCGGCGAAAGCAGCGC ((.(.((....)).).)), the Tm in data set [1] is 46.5 °C. For the same sequence, in data set [2], the folding enthalpy was -16.4 kcal/mol.
For GCCCGGCGAAAGCCATGC ((..(((....)))..)), in that order: 28.8 °C and -8.55 kcal/mol.
In the same order, the values of GCCCGGCGAAAGCCTAGC ((..(((....)))..)) are 27.2 °C and -13.8 kcal/mol.
In the same order, the values of GCCCGGCGAAAGCGAGGC (((..((....))..))) are 58.9 °C and -16.6 kcal/mol.
As to GCCCGGCGAAAGCTGAGC ((.(.((....)).).)), in data set [1], the Tm amounted to 48.7 °C. Further, the folding enthalpy in data set [2] is -18.3 kcal/mol.
For GCCCGGGGAAACCCAGGC (((.(((....))).))), in that order: 52.8 °C and -32.6 kcal/mol.
For the sequence GCCCGTCGAAAGACCGGC (((.(((....))).))), the Tm in data set [1] turned out to be 52.6 °C. Further, the folding enthalpy in data set [2] was -38.4 kcal/mol.
As to GCCCGTCGAAAGACTGGC (((.(((....))).))), in data set [1], the Tm turned out to be 55.4 °C. Moreover, the folding enthalpy in data set [2] is -48.7 kcal/mol.
Regarding GCCCGTGGAAACACGAGC ((.((((....)))).)), the Tm in data set [1] stood at 50.8 °C. In addition, the folding enthalpy in data set [2] was -24 kcal/mol.
For GCCCTACCGAAAGGTGGC (((..(((....)))))), in that order: 49 °C and -20.8 kcal/mol.
In the same order, the values of GCCCTAGGAAACCAAGGC (((.(.(....).).))) are 28.2 °C and -12 kcal/mol.
In the same order, the values of GCCCTCGAAAGAGAGGC ((((((....))).))) are 58.2 °C and -31.1 kcal/mol.
On to GCCCTCGAAAGAGCGGGC ((((((....)))..))), for which, in data set [1], the Tm was determined as 50.1 °C. For the same sequence, the folding enthalpy in data set [2] was -29.2 kcal/mol.
In the same order, the values of GCCCTCGAAAGAGGCGGC ((((((....)))..))) are 56 °C and -19.1 kcal/mol.
In the same order, the values of GCCCTCGAAAGAGGGGGC ((((((....)))..))) are 68.4 °C and -15.1 kcal/mol.
For GCCCTCGAAAGAGTGGC ((((((....))).))), in that order: 58.5 °C and -31.9 kcal/mol.
As to GCCCTGCGAAAGCACTGC ((..(((....)))..)), the Tm in data set [1] came to 24.6 °C. Further, the folding enthalpy in data set [2] is -6.98 kcal/mol.
For GCCCTGCGAAAGCAGGC (((.(((....)))))), in that order: 65.1 °C and -8.08 kcal/mol.
For GCCCTGCGAAAGCCGAGC ((.(.((....)).).)), in that order: 34.5 °C and -11 kcal/mol.
In the same order, the values of GCCCTGCGAAAGCCGTGC ((.(.((....)).).)) are 31.7 °C and -11.6 kcal/mol.
With GCCCTGCGAAAGCCTGGC (((..((....))..))), the Tm in data set [1] is 45.5 °C. The folding enthalpy in data set [2] was -16.2 kcal/mol.
In the case of GCCCTGCGAAAGCGGCGC ((.(.((....)).).)), in data set [1], the Tm is 62 °C. Besides, the folding enthalpy in data set [2] was -15 kcal/mol.
For GCCCTGCGAAAGCTTGGC (((..((....))..))), in that order: 50.6 °C and -23 kcal/mol.
In the same order, the values of GCCCTGGGAAACCAGAGC ((.((((....)))).)) are 45.5 °C and -28.7 kcal/mol.
In the case of GCCCTGGGAAACTAGGGC (((((.(....).))))), the Tm in data set [1] was determined as 55.3 °C. Also, the folding enthalpy in data set [2] is -44.5 kcal/mol.
In the case of GCCCTTGCGAAAGCAGGC (((..(((....)))))), the Tm in data set [1] came out at 43.8 °C. Besides, the folding enthalpy in data set [2] is -14.7 kcal/mol.
In the same order, the values of GCCCTTGGAAACAAAGGC (((.(((....))).))) are 35.3 °C and -28.2 kcal/mol.
Take GCCCTTTCGAAAGAAGGC (((..(((....)))))): the Tm in data set [1] came to 37.6 °C. In data set [2], the folding enthalpy is -33.3 kcal/mol.
In the same order, the values of GCCGAACGAAAGTTTGGC (((.(((....))).))) are 66 °C and -35.2 kcal/mol.
For GCCGACCGAAAGGTGGGC (((.(((....))).))), in that order: 67.4 °C and -34.4 kcal/mol.
GCCGACGAAAGTCCGGGC ((((((....)))..))): the Tm in data set [1] is 53 °C. The folding enthalpy in data set [2] was -24.4 kcal/mol.
For the sequence GCCGACGAAAGTCGAGGC ((((((....)))..))), the Tm in data set [1] is 59.5 °C. The folding enthalpy in data set [2] is -16.5 kcal/mol.
For GCCGACGAAAGTCTCGGC ((((((....)))..))), in that order: 52 °C and -37.1 kcal/mol.
Take GCCGACGGAAACACCGGC ((((..(....)..)))): in data set [1], the Tm turned out to be 43.9 °C. In addition, in data set [2], the folding enthalpy was -20.4 kcal/mol.
For GCCGAGCCGAAAGGCGGC (((..(((....)))))), in that order: 68.7 °C and -12.7 kcal/mol.
For GCCGAGCGAAAGCATGGC (((..((....))..))), in that order: 64 °C and -28.1 kcal/mol.
In the same order, the values of GCCGAGCGAAAGCCAGGC (((..((....))..))) are 62.7 °C and -24 kcal/mol.
Take GCCGAGCGAAAGCTCCGC ((.((((....)))).)): the Tm in data set [1] turned out to be 55.7 °C. Besides, in data set [2], the folding enthalpy is -18 kcal/mol.
